Assay [1] addresses T1, Alpha-2C adrenergic receptor (Homo sapiens) (UniProt P18825).
T1 sequence (whole entry): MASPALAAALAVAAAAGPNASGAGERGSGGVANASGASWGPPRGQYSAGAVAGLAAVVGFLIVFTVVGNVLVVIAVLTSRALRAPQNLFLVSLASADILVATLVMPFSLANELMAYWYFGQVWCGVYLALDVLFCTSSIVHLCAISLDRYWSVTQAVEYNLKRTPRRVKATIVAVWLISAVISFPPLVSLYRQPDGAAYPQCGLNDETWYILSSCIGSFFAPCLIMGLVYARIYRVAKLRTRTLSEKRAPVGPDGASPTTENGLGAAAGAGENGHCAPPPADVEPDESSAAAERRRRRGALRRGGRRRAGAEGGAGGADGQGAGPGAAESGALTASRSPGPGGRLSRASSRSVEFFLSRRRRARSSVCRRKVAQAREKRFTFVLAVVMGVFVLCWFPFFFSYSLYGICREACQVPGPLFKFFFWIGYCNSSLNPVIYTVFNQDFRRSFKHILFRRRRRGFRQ
Description: Displacement of [3H]RX821002 from human alpha2C adrenergic receptor expressed in CHO cells at 1 uM by scintillation counting analysis. The assay is classed as cell-based. The method, boiled down:
(§1)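 Extended binding screen run by a contract lab. Receptors were cloned human: 5-HT1A, 5-HT2A, 5-HT2C and H1 in HEK-293 cells; D1, α1, α2C and M3 in CHO cells; 5-HT6/7 and D2/3/4 in CHO cells. Radioligand displacement was done at a single 1.0E-06 concentration in duplicate. Results are mean % inhibition of control specific binding.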

Assay [2] deals with 5-hydroxytryptamine receptor 7 (Rattus norvegicus, UniProt P32305). Put plainly: Displacement of [3H]-5-CT from 5-HT7 receptor in rat hypothalamic membrane by liquid scintillation analysis. The assay is classed as cell membranes. The gist of the method:
(§2)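 Native rat membranes were used: hippocampus with [3H]-8-OH-DPAT (170 Ci/mmol) and 5-HT for non-specific binding; cortex with [3H]-ketanserin (88.0 Ci/mmol) and methysergide; hypothalamus with [3H]-5-CT (34.5 Ci/mmol) and 5-HT. Compounds were tested in triplicate at 7–8 concentrations (10⁻¹¹–10⁻⁴ M). Read-out was liquid scintillation counting. Ki came from nonlinear regression with Cheng-Prusoff, as the mean of at least two experiments.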

The target in assay [3] is Muscarinic acetylcholine receptor M3 (Homo sapiens) (UniProt P20309). Description: Displacement of [3H]-4-DAMP from human muscarinic M3 receptor expressed in CHO cells at 1 uM by scintillation counting analysis. The assay is classed as cell-based. The gist of the method:
as §1

Assay [4] concerns the target 5-hydroxytryptamine receptor 2A (Rattus norvegicus, UniProt P14842). Put plainly: Displacement of [3H]ketanserin from 5-HT2A receptor in rat cortical membrane by liquid scintillation analysis. The class given is cell membranes. The method, boiled down: as §2
Assay [5] deals with D(1A) dopamine receptor (Homo sapiens) (UniProt P21728). Put plainly: Displacement of [3H]SCH23390 from human D1 receptor expressed in CHO cells at 1 uM by scintillation counting analysis. The assay is classed as cell-based. The gist of the method:
as §1

The target in assay [6] is T2, 5-hydroxytryptamine receptor 1A (Rattus norvegicus, UniProt P19327).
T2 sequence (P19327 whole entry): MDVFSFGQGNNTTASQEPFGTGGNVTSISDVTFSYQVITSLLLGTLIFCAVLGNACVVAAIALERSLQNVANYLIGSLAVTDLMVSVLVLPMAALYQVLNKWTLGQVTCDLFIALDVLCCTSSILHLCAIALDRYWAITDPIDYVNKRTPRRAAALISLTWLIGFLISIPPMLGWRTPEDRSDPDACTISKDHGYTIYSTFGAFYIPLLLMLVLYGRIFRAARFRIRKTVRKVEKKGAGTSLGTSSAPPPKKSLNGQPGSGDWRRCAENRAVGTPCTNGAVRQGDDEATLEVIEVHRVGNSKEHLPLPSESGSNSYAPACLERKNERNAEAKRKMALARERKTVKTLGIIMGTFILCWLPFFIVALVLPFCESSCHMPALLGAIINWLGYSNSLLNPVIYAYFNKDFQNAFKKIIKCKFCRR
Description: Displacement of [3H]-8-OH-DPAT from 5-HT1A receptor in rat hippocampal membrane by liquid scintillation analysis. The assay is classed as cell membranes, Hippocampus. The method, boiled down: as §2

Assay [7] addresses Adrenergic receptor alpha-1 (Homo sapiens) (UniProt P35348+P25100+P35368). Description: Displacement of [3H]prazosin from human alpha1-adrenergic receptor expressed in CHO cells at 1 uM by scintillation counting analysis. The class given is cell-based. The gist of the method:
as §1

In a further assay the target is D(2) dopamine receptor (Rattus norvegicus, UniProt P61169). Put plainly: Displacement of [3H]spiperone from D2 receptor in rat striatum by liquid scintillation counting analysis. The gist of the method: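 Rat striatal membranes with [3H]-spiperone. Compounds were tested in triplicate at 7–8 concentrations (10⁻¹¹–10⁻⁴). Ki values were calculated.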
Chain of D(2) dopamine receptor (P61169 whole entry): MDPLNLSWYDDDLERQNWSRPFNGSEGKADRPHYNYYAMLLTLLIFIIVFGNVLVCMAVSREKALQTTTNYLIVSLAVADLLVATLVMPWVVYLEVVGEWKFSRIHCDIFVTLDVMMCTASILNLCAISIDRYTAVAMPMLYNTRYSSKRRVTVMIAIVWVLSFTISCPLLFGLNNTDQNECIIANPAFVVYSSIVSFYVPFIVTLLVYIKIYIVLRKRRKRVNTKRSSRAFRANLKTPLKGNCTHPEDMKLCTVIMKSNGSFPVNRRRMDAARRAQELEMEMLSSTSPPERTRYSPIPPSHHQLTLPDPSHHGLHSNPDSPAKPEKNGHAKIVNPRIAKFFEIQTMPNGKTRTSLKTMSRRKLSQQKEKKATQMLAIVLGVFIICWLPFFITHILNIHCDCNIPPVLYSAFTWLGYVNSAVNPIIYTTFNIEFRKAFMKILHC
Assay [8] addresses T3, D(4) dopamine receptor (Homo sapiens) (UniProt P21917).
T3 sequence (whole entry): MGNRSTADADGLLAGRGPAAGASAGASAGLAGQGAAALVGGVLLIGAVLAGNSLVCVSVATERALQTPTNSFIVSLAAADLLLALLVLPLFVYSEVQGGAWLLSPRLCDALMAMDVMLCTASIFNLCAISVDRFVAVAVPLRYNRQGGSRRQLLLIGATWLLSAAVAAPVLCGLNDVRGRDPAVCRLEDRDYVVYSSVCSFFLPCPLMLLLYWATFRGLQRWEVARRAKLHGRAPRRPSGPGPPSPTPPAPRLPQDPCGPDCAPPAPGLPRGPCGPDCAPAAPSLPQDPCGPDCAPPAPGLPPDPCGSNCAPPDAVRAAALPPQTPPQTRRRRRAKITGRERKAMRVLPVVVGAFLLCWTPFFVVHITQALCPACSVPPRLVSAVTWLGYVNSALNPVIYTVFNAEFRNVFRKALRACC
Put plainly: Displacement of [3H]methylspiperione from human D4 receptor expressed in CHO cells at 1 uM by scintillation counting analysis. The assay is classed as cell-based. The gist of the method:
as §1

Assay [9] concerns the target T4, 5-hydroxytryptamine receptor 2C (Homo sapiens) (UniProt P28335).
T4 sequence (whole entry): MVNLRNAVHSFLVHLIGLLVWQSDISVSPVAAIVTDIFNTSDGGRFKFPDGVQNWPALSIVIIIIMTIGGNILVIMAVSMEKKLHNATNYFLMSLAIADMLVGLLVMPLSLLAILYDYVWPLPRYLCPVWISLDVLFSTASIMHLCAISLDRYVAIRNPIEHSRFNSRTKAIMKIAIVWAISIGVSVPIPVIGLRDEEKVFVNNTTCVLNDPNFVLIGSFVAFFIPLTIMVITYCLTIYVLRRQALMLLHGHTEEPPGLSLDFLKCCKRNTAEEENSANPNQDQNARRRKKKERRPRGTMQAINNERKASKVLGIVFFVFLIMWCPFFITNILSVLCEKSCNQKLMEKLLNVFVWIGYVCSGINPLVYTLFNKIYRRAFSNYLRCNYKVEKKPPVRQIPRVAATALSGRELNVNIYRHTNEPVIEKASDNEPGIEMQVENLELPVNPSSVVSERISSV
Description: Displacement of [3H]-mesulergine from human cloned 5HT2C receptor expressed in HEK293 cells at 1 uM by scintillation counting analysis. The class given is cell-based. The method, boiled down: as §1

Assay [10] deals with Histamine H1 receptor (Homo sapiens) (UniProt P35367). Description: Displacement of [3H]-pyrilamine from human cloned H1 receptor expressed in HEK293 cells at 1 uM by scintillation counting analysis. The class given is cell-based. The gist of the method:
as §1

pKi: −log10 of the molar value.

Chain of 5-hydroxytryptamine receptor 7 (P32305 whole entry): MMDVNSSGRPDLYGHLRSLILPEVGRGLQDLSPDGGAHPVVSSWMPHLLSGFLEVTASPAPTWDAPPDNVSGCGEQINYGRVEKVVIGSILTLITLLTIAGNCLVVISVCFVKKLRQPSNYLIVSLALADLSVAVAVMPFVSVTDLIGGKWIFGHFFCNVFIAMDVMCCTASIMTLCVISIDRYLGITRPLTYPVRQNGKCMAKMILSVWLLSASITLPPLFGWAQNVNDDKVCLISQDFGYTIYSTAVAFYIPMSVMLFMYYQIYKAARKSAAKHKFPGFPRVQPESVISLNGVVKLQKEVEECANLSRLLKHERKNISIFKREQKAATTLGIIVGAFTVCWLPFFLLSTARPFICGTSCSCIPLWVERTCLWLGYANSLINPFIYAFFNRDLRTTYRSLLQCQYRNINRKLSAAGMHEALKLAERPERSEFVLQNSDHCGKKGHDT
Chain of Muscarinic acetylcholine receptor M3 (Homo sapiens) (P20309 whole entry, looked up): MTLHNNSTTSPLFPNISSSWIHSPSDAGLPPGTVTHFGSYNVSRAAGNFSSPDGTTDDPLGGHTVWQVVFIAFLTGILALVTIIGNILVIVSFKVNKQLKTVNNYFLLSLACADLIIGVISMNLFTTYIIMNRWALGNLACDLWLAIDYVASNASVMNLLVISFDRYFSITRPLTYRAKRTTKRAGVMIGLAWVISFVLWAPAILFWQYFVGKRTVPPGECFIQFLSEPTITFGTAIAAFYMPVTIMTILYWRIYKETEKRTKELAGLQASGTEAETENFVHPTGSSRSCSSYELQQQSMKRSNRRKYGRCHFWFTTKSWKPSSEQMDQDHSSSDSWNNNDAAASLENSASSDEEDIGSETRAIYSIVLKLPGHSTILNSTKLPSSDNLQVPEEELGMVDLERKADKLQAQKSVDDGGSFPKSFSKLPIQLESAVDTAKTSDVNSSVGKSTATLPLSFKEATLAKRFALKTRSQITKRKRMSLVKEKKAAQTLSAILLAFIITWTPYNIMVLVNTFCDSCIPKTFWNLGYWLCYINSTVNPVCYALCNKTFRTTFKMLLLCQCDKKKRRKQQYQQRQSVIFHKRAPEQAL
Chain of 5-hydroxytryptamine receptor 2A (P14842 whole entry): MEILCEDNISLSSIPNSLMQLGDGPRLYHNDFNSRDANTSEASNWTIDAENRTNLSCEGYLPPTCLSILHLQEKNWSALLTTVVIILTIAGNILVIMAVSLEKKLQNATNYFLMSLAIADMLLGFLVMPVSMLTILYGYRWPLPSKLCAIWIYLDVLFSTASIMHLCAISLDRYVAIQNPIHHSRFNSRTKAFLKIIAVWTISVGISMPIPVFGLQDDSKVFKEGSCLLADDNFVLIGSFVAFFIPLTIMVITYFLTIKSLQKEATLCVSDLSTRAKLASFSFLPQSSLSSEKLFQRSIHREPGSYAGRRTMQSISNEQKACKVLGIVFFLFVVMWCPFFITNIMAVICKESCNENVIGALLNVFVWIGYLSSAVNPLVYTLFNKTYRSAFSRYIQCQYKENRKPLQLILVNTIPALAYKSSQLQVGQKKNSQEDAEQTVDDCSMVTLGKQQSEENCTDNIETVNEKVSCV
Chain of D(1A) dopamine receptor (Homo sapiens) (P21728 whole entry): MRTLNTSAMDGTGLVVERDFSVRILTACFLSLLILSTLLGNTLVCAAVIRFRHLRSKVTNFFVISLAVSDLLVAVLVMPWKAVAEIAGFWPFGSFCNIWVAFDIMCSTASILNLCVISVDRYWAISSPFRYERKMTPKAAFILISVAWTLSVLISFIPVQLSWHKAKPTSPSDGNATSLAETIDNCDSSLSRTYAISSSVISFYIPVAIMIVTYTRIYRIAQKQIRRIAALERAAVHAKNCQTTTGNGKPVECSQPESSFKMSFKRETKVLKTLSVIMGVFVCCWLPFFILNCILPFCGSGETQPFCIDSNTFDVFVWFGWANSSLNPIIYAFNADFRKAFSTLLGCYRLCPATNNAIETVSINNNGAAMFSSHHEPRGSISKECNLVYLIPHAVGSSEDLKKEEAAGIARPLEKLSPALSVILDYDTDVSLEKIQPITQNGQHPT
Chain of Histamine H1 receptor (Homo sapiens) (P35367 whole entry): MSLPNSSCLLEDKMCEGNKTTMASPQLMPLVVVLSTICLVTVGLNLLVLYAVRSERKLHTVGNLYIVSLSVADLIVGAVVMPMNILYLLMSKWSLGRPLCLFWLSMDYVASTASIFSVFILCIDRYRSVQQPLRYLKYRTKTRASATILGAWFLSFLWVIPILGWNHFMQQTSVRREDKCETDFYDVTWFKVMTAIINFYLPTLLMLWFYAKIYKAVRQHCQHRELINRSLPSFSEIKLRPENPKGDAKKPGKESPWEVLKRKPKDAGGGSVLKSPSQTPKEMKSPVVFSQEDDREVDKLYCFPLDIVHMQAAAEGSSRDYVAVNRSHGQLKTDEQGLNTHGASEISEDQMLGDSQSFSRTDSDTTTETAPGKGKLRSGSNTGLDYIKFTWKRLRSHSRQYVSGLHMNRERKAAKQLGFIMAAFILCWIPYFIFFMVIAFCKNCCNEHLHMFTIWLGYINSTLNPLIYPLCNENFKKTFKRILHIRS

With `COc1ccccc1N1CCN(CCCCN2C(=O)NC3(CCCc4ccccc43)C2=O)CC1` (centres undefined), the inhibition in [1] was 101%; in [3], -6%; in assay [5] it was 87%; in [7], 99%; in assay [8], 98%; in [9], 24%. In [10], the inhibition came to 99%. In addition, the negative-log Ki (pKi) in assay [2] was 7.33; in assay [4], 7.23; in assay [6], 8.66; at D(2) dopamine receptor it was 7.23.
In the case of `O=C1NC2(CCCc3ccccc32)C(=O)N1CCCCN1CCN(c2cccc(Cl)c2)CC1` (centres undefined), the inhibition is 99% in [1]; 3% in assay [3]; 95% in [5]; 94% in assay [7]; 93% in [8]; 61% in assay [9]. Further, in assay [10], the inhibition was 102%. Moreover, the pKi in [2] is 7.43; in assay [4], 7.57; in assay [6] it was 7.82; at D(2) dopamine receptor, 5.96.
With `COc1ccccc1N1CCN(CCCCN2C(=O)NC3(CCc4ccccc43)C2=O)CC1` (centres undefined), the inhibition in [1] was determined as 101%; in [3], 5%; in assay [5], 68%; in [7], 98%; in assay [8], 95%; in assay [9] it was 21%. For the same compound, in assay [10], the inhibition turned out to be 94%. For the same compound, the pKi in [2] was 7.15; in assay [4], 7.01; in assay [6] it was 8.59; at D(2) dopamine receptor it was 6.98.
Regarding `O=C1NC2(CCc3ccccc32)C(=O)N1CCCCN1CCN(c2cccc(Cl)c2)CC1` (centres undefined), the inhibition in assay [1] is 97%; in assay [3], 5%; in [5] it was 91%; in assay [7], 96%; in assay [8] it was 90%; in [9] it was 61%. In [10], the inhibition amounted to 101%. The pKi in [2] was 7.57; in assay [4] it was 7.68; in assay [6], 7.92; on D(2) dopamine receptor, 6.27.

Source of the values: ChEMBL document CHEMBL3588770, “Novel spirohydantoin derivative as a potent multireceptor-active antipsychotic and antidepressant agent” (Bioorg Med Chem, 2015).
